How the values were obtained:
[1] = target: Sodium-dependent dopamine transporter (Rattus norvegicus, UniProt P23977); assay: Binding affinity was evaluated using [3H]WIN-35428 binding to dopamine transporter (DAT) in rat caudate-putamen; format: tissue-based
Sigma 2 receptor = assay: Binding affinity was evaluated using [3H]-DTG binding to sigma-2 receptor from rat liver
In short: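 Rat liver membranes (male Sprague-Dawley), 160 μg protein, with 5 nM [3H]DTG plus 1 μM dextrallorphan to mask σ1 sites; 50 mM Tris-HCl pH 8.0, 120 min at 25 °C. Nonspecific binding with 10 μM haloperidol; filtration on poly(ethylenimine)-soaked glass fiber filters, scintillation counting.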

[2] = target: Sodium-dependent dopamine transporter (Rattus norvegicus) (UniProt P23977); assay: Binding constant(Bmax) of [3H]WIN-35428 at saturation in rat caudate-putamen tissue pre-incubated in buffer (Dopamine transporter); format: tissue-based
In short: (§1)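 Rat caudate-putamen homogenate in Krebs-HEPES buffer pH 7.4, preincubated 1 h on ice with buffer alone, 100 nM or 10 μM ligand, then washed by two centrifugations. Twelve-point saturation with 0.1–25 nM [3H]WIN 35,428, 1 h on ice; filtration. Bmax and KD fitted by nonlinear least squares across replicate experiments, with standard errors; protein by modified Lowry.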

[3] = target: Sodium-dependent dopamine transporter (Rattus norvegicus) (UniProt P23977); assay: Binding constant(Bmax) of [3H]WIN-35428 at saturation in rat caudate-putamen tissue pre-incubated in buffer at 10 uM (Dopamine transporter); format: tissue-based; in short: as §1
[4] = target: Sodium-dependent dopamine transporter (Rattus norvegicus) (UniProt P23977); assay: Binding constant(Bmax) of [3H]WIN-35428 at saturation in rat caudate-putamen tissue preincubated in buffer at 100 nM (Dopamine transporter); format: tissue-based; in short: as §1

Sequence of Sodium-dependent dopamine transporter (P23977 whole entry): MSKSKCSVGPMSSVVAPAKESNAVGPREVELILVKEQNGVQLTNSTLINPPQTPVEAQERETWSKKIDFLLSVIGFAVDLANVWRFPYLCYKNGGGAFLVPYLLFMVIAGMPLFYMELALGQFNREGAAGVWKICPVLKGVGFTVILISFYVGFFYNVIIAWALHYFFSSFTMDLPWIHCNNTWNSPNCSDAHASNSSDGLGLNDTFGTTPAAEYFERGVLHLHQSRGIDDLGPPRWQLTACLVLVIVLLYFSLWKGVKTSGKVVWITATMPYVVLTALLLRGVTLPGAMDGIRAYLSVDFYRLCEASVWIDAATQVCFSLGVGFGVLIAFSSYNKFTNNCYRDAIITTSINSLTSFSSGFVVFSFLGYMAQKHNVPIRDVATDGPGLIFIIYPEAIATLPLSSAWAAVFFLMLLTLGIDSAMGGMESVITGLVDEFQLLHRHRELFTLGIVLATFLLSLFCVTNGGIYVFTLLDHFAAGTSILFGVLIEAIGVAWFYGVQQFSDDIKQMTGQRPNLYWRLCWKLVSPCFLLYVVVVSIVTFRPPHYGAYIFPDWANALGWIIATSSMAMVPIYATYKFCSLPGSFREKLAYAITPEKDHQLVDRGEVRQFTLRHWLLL
Sequence of Sodium-dependent dopamine transporter (Rattus norvegicus) (P23977 whole entry): as above

| Structure (SMILES) | IC50 [1] | IC50 (Sigma 2 receptor) | Bmax (fM (mg of protein)-1) [2] | Bmax (fM (mg of protein)-1) [3] | Bmax (fM (mg of protein)-1) [4] |
| --- | --- | --- | --- | --- | --- |
| C[C@H]1CN(CCCn2c3ccccc3c3ccccc32)C[C@H](C)N1C | 244 nM | 294 nM | – | – | – |
| CC1CN(CCCn2c3ccccc3c3cc(N=C=S)ccc32)CC(C)N1C (stereo not drawn) | 1330 nM | – | – | – | – |
| C[C@@H]1CN(CCCn2c3ccccc3c3ccccc32)C[C@H](C)N1 [RIMCAZOLE] | 57.6 nM | 386 nM | – | – | – |
| CC1CN(CCCn2c3ccccc3c3ccccc32)CC(C)N1CCN=C=S (stereo not drawn) | 1250 nM | 1440 nM | – | – | – |
| CC1CN(CCCn2c3ccccc3c3ccccc32)CC(C)N1CCCCCCN=C=S (stereo not drawn) | – | 211 nM | 537 | 6.65 | 167 |
| CC1CN(CCCn2c3ccccc3c3ccccc32)CC(C)N1CCCN=C=S (stereo not drawn) | 523 nM | 877 nM | – | – | – |

Reference: ChEMBL document CHEMBL1130315 (J Med Chem, 1997)
